Screening data: PubChem BioAssay, PCMD
eIF2B yeast act: eIF2B (yeast) activity modulation; hit rate 0.91% among 27,000; AID 688; S. cerevisiae eIF2B-epsilon R284H, GCN4-lacZ luminescence; inhibition, % at 25 µM (by protocol);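 active = mutant luminescence inhibited past about 50% while wild type luminescence and mutant growth stay under set limits, limit read from the data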
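System: Yeast eIF2B-epsilon R284H mutant carrying GCN4–beta-galactosidase fusion | Read-out basis: Percent inhibition, luminescence and growth | Compound: 25 µM single dose | Times: 16 h at 30 °C exposure | Measured by: Luminescence and A595 | Buffer or medium: YPD medium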
Yeast growth tox: Compounds toxic to wild-type S. cerevisiae growth; A595 turbidity, 16 h; growth inhibition, % at 25 µM (by protocol); hit rate 0.3% among 30,000; AID 685;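 active = mutant and wild-type yeast strains alike exhibit over 30% growth inhibition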;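 note: 0% = untreated cell controls and 100% = YPD media blanks without cells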
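Schedule: 16 h growth with compound, 30 °C. System: yeast, wild-type or eIF2Bepsilon-R284H mutant. Doses: one dose, 25 µM compound[…]. Buffer or medium: YPD. Signal: turbidity measured as absorbance at 595 nm. Read-out basis: growth inhibition (%) versus cell controls and blanks.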
The depositor's hits bear a star. Sampled rows, rich in hits. Any-hit rate of the full collection: about 1.1%.

COc1cccc(/C=C/C(=O)c2c(O)cc(C)oc2=O)c1O was read as eIF2B yeast act 25 and Yeast growth tox 34*.
CN(C)C(=O)Cn1nc(-c2ccccc2)c2ccccc2c1=O was read as eIF2B yeast act 10.
`Cc1cccc(N(CC(=O)NCCC2=CCCCC2)S(C)(=O)=O)c1C` gave eIF2B yeast act 8 and Yeast growth tox 8.
COc1cc(N2C(=O)NC3CC2(C)Oc2ccc(Br)cc23)cc(OC)c1OC (stereo not drawn) was read as eIF2B yeast act 23 and Yeast growth tox 16.
O=C(CCl)Nc1cc(-c2ccccc2)nn1-c1ccccc1 was read as Yeast growth tox 59*.
For CCOC(=O)C1=C(C)NC(SCc2cc(=O)[nH][nH]2)=C(C#N)C1c1cccs1 (stereo not drawn) the results were eIF2B yeast act 56* and Yeast growth tox -6.
Screening COC(=O)c1nn2c(C(F)(F)F)cc(-c3ccc(Br)o3)nc2c1Br returned eIF2B yeast act 54* and Yeast growth tox -31.
Cc1cc(NC(=O)c2ccc(NC(=O)CC(C)C)cc2)no1 was read as eIF2B yeast act 22 and Yeast growth tox 27.
Screening CN1CCN(C(=O)CSc2nc(-c3ccncc3)ccc2C#N)CC1 returned eIF2B yeast act 71* and Yeast growth tox 12.
Screening CC1CCN(S(=O)(=O)c2ccc3ncn(CC(=O)N(C)Cc4ccccc4)c(=O)c3c2)CC1 returned eIF2B yeast act -3 and Yeast growth tox 17.
`CC(NC(=O)c1ccco1)c1cccc2ccccc12` (stereo not drawn) gave eIF2B yeast act 1 and Yeast growth tox 9.
COc1cc(S(=O)(=O)N(Cc2ccc(C)cc2)Cc2ccco2)ccc1-n1cnnn1 was read as eIF2B yeast act 13 and Yeast growth tox -13.
For CCCOc1ccc(N2C(=O)CC(SC(=NCC)Nc3cccc(F)c3)C2=O)cc1 (stereo not drawn) the results were eIF2B yeast act 53* and Yeast growth tox -44.
`CC(Sc1ccc2ccccc2n1)C(=O)O` (stereo not drawn) gave Yeast growth tox 9.
`CCCC(C(=O)c1ccccc1)n1cncn1` (stereo not drawn) gave eIF2B yeast act 6 and Yeast growth tox 2.
For COC(=O)Cn1c2ccc(OC)cc2c2nc3ccccc3nc21 the results were eIF2B yeast act 53* and Yeast growth tox -7.
`COc1ccc(C(=O)COC(=O)CN2C(=O)NC(C)(C)C2=O)cc1OC` gave eIF2B yeast act 60* and Yeast growth tox -6.
Screening CC(C)OC(=O)CSc1nc2ccccc2s1 returned Yeast growth tox -12.
For NC1=NC(c2cn(-c3ccccc3)nc2-c2cccs2)n2c(nc3ccccc32)N1 (stereo not drawn) the results were eIF2B yeast act 33 and Yeast growth tox 19.
Screening CC(C)(Oc1ccc(Cl)cc1)C(=O)Nc1ccncc1 returned Yeast growth tox 76*.
O=C1CC(N2CCN(c3nc4ccccc4s3)CC2)C(=O)N1Cc1cccs1 (stereo not drawn) was read as eIF2B yeast act -26 and Yeast growth tox 73*.
For O=C(CCS(=O)(=O)c1ccc(Br)s1)N1CCc2ccccc21 the results were eIF2B yeast act 13 and Yeast growth tox 15.
COc1ccc(C)cc1N(C(=O)CNC(=O)c1ccco1)C(C(=O)NC1CCCC1)c1cccnc1 (stereo not drawn) was read as eIF2B yeast act -5 and Yeast growth tox 8.
COc1ccc(C(=S)N2CCNCC2)cc1 was read as eIF2B yeast act 18 and Yeast growth tox 27.
For COc1ccc(C2NC(=O)C(C)S2)cc1 (stereo not drawn) the results were eIF2B yeast act 14 and Yeast growth tox 31.
CCCn1c(N)c(C(=O)CSc2nc(C)cs2)c(=O)n(C)c1=O was read as eIF2B yeast act 4 and Yeast growth tox 9.
CC(=O)Nc1sc(NC(=O)c2ccc(C)cc2)nc1-c1cccs1 was read as eIF2B yeast act 29 and Yeast growth tox -36.
CCOc1cc(Br)c(C(=O)O)cc1OC was read as eIF2B yeast act 10 and Yeast growth tox 2.
`Cc1cc(C)n(CCn2nc(C)cc2C)n1` gave eIF2B yeast act 29 and Yeast growth tox -12.
O=C(Nn1c(=O)[nH]c2ccccc2c1=O)c1ccco1 was read as Yeast growth tox 3.
CCOC(=O)COc1ccc(S(=O)(=O)NCc2ccco2)cc1 was read as eIF2B yeast act 53* and Yeast growth tox -9.
For COc1ccc(Nc2nc(N3CCCCC3)nc3ccccc23)c(OC)c1 the results were eIF2B yeast act 6 and Yeast growth tox -8.
For C/C(=C\C(=O)c1ccccc1)Nc1ccc(O)cc1 the results were eIF2B yeast act 20 and Yeast growth tox 15.
For N#Cc1nc(-c2cccs2)oc1NCc1ccc2c(c1)OCO2 the results were eIF2B yeast act 12 and Yeast growth tox 8.
For COc1cccc(-c2nc(N3CCCCC3C)c3ccccc3n2)c1O (stereo not drawn) the results were eIF2B yeast act 56* and Yeast growth tox -7.
CCCCOC(=O)Nc1cccc(C(C)=O)c1 was read as eIF2B yeast act 8 and Yeast growth tox 19.
